Measured values taken from ChEMBL document CHEMBL1165950, “Design and synthesis of new potent anticancer pyrazoles with high FLT3 kinase inhibitory selectivity” (Bioorg Med Chem, 2010).

Legend:
Type in all cases: functional
EKVX = test: Cytotoxicity against human EKVX cells assessed as cell growth at 100 nM after 48 hrs by sulforhodamine B assay; settings: read-out: Activity
IGROV-1 [1] = test: Cytotoxicity against human IGROV1 cells assessed as cell growth at 10 uM; settings: read-out: Activity
How it was run: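 Single-dose NCI-60 screen at 10 µM. Cells were grown in RPMI 1640 with 5% FBS and 2 mM L-glutamine, then treated for 48 h at 37 °C. Protein was measured by SRB staining with absorbance at 515 nm. Percentage growth was recorded, and inhibition percentage was calculated as 100 minus growth percentage.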

IGROV-1 [2] = test: Cytotoxicity against human IGROV1 cells assessed as cell growth at 100 nM after 48 hrs by sulforhodamine B assay; settings: IGROV-1, 48 h, read-out: Activity
NCI-H322M = test: Cytotoxicity against human NCI-H322M cells assessed as cell growth at 10 uM after 48 hrs by sulforhodamine B assay; settings: read-out: Activity
UACC-62 = test: Growth inhibition of human UACC62 cells after 48 hrs by sulforhodamine B assay; settings: UACC-62, 48 h; for CC50: read-out: LC50 (the source's name)
How it was run: (§1)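 NCI 60-cell screen, five-dose mode. Cells grown in RPMI 1640 with 5% FBS and 2 mM L-glutamine and plated at 5000-40,000 cells/well according to doubling time. After 24 h preincubation, a Tz plate was TCA-fixed. Five concentrations (10-fold or 1/2 log dilutions) were applied for 48 h at 37 °C. SRB staining read at 515 nm. IC50 taken from [(Ti-Tz)/(C-Tz)]×100 = 50.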

MOLT-4 [3] = test: Cytotoxicity against human MOLT4 cells assessed as cell growth at 0.01 uM after 48 hrs by sulforhodamine B assay; settings: MOLT-4, 48 h, read-out: Activity
UACC-257 = test: Cytotoxicity against human UACC257 cells assessed as cell growth at 1 uM after 48 hrs by sulforhodamine B assay; settings: UACC-257, 48 h, read-out: Activity
UO-31 = test: Cytotoxicity against human UO31 cells assessed as cell growth at 100 nM after 48 hrs by sulforhodamine B assay; settings: UO-31, 48 h, read-out: Activity
A498 = test: Cytotoxicity against human A498 cells assessed as cell growth at 0.01 uM after 48 hrs by sulforhodamine B assay; settings: A498, 48 h, read-out: Activity
How it was run: (§2)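 NCI-60 five-dose screen. Cells were grown in RPMI 1640 with 5% FBS and 2 mM L-glutamine, plated at 5000–40,000 cells/well and preincubated for 24 h. Time-zero plates were TCA-fixed. DMSO-solubilized drug was added at five concentrations (10-fold or ½-log serial dilutions) for 48 h at 37 °C, 5% CO2. Cells were TCA-fixed, stained with 0.4% SRB and read at 515 nm. Percent growth used time-zero, control and test absorbances.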

U-251 = test: Cytotoxicity against human U251 cells assessed as cell growth at 0.01 uM after 48 hrs by sulforhodamine B assay; settings: U-251, 48 h, read-out: Activity
SF-295 = test: Cytotoxicity against human SF295 cells assessed as cell growth at 10 uM after 48 hrs by sulforhodamine B assay; settings: SF-295, 48 h, read-out: Activity
M14 = test: Cytotoxicity against human M14 cells assessed as cell growth at 0.01 uM after 48 hrs by sulforhodamine B assay; settings: M14, 48 h, read-out: Activity
HT-29 = test: Cytotoxicity against human HT-29 cells assessed as cell growth at 100 nM after 48 hrs by sulforhodamine B assay; settings: HT-29, 48 h, read-out: Activity
MDA-MB-468 [4] = test: Growth inhibition of human MDA-MB-468 cells after 48 hrs by sulforhodamine B assay; settings: MDA-MB-468, 48 h; how it was run: as §1
DU-145 = test: Cytotoxicity against human DU145 cells assessed as cell growth at 10 uM after 48 hrs by sulforhodamine B assay; settings: DU-145, 48 h, read-out: Activity
ACHN = test: Cytotoxicity against human ACHN cells assessed as cell growth at 10 uM after 48 hrs by sulforhodamine B assay; settings: read-out: Activity; how it was run: as §2
MOLT-4 [5] = test: Cytotoxicity against human MOLT4 cells assessed as cell growth at 10 uM; settings: read-out: Activity
How it was run: (§3)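 NCI-60 screen: cells grown in RPMI 1640 with 5% FBS and 2 mM L-glutamine, plated at 5000–40,000 cells/well according to doubling time, and preincubated 24 h at 37 °C, 5% CO2. The single 10 µM dose (DMSO stock) was added, then incubated 48 h. Cells were TCA-fixed and stained with 0.4% SRB, read at 515 nm, and growth % calculated against time-zero and control plates.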

SF-539 = test: Cytotoxicity against human SF539 cells assessed as cell growth at 100 nM after 48 hrs by sulforhodamine B assay; settings: SF-539, 48 h, read-out: Activity
SF-268 [6] = test: Cytotoxicity against human SF268 cells assessed as cell growth at 1 uM after 48 hrs by sulforhodamine B assay; settings: SF-268, 48 h, read-out: Activity
HCT-15 = test: Cytotoxicity against human HCT15 cells assessed as cell growth at 10 uM after 48 hrs by sulforhodamine B assay; settings: HCT-15, 48 h, read-out: Activity
LOX IMVI = test: Cytotoxicity against human LOXIMVI cells assessed as cell growth at 100 nM after 48 hrs by sulforhodamine B assay; settings: read-out: Activity
NCI/ADR-RES [7] = test: Cytotoxicity against human NCI/ADR-RES cells assessed as cell growth at 1 uM after 48 hrs by sulforhodamine B assay; settings: read-out: Activity
HCT-116 = test: Cytotoxicity against human HCT116 cells assessed as cell growth at 10 uM after 48 hrs by sulforhodamine B assay; settings: HCT-116, 48 h, read-out: Activity
SK-OV-3 = test: Cytotoxicity against human SKOV3 cells assessed as cell growth at 100 nM after 48 hrs by sulforhodamine B assay; settings: SK-OV-3, 48 h, read-out: Activity
SF-268 [8] = test: Cytotoxicity against human SF268 cells assessed as cell growth at 100 nM after 48 hrs by sulforhodamine B assay; settings: SF-268, 48 h, read-out: Activity
HOP-92 = test: Growth inhibition of human HOP92 cells after 48 hrs by sulforhodamine B assay; settings: HOP-92, 48 h; for CC50: read-out: LC50 (the source's name); how it was run: as §1
OVCAR-4 = test: Cytotoxicity against human OVCAR4 cells assessed as cell growth at 100 nM after 48 hrs by sulforhodamine B assay; settings: OVCAR-4, 48 h, read-out: Activity
MDA-MB-468 [9] = test: Cytotoxicity against human MDA-MB-468 cells assessed as cell growth at 100 nM after 48 hrs by sulforhodamine B assay; settings: MDA-MB-468, 48 h, read-out: Activity
NCI/ADR-RES [10] = test: Growth inhibition of human NCI/ADR-RES cells after 48 hrs by sulforhodamine B assay; settings: for CC50: read-out: LC50 (the source's name); how it was run: as §1
Malme-3M = test: Cytotoxicity against human MALME-3M cells assessed as cell growth at 10 uM; settings: read-out: Activity; how it was run: as §3

| SMILES | growth at 0.1 µM (EKVX) [%] | growth at 10 µM (IGROV-1 [1]) [%] | growth at 0.1 µM (IGROV-1 [2]) [%] | growth at 10 µM (NCI-H322M) [%] | GI50 (UACC-62) [µM] | TGI (UACC-62) [µM] | CC50 (UACC-62) [µM] | growth at 0.01 µM (MOLT-4 [3]) [%] | growth at 1 µM (UACC-257) [%] | growth at 0.1 µM (UO-31) [%] | growth at 0.01 µM (A498) [%] | growth at 0.01 µM (U-251) [%] | growth at 10 µM (SF-295) [%] | growth at 0.01 µM (M14) [%] | growth at 0.1 µM (HT-29) [%] | GI50 (MDA-MB-468 [4]) [µM] | LC50 (concentration giving 50% net cell kill) (MDA-MB-468 [4]) [µM] | TGI (MDA-MB-468 [4]) [µM] | growth at 10 µM (DU-145) [%] | growth at 10 µM (ACHN) [%] | other results |
| --- | --- | --- | --- | --- | --- | --- | --- | --- | --- | --- | --- | --- | --- | --- | --- | --- | --- | --- | --- | --- | --- |
| COc1cc(C)cc(-c2c(-c3ccnc(-c4ccc(C(C)=O)cc4)c3)cnn2CC#N)c1 | 91 | 98.5 | 83 | 70 | 4.05 | > 100 | > 100 | 99 | 38 | 78 | 77 | 89 | 35 | 86 | 95 | 1.43 | 2.13 | 3.87 | 15 | 24 | growth at 10 µM (MOLT-4 [5]): 58%; growth at 0.1 µM (SF-539): 92%; growth at 1 µM (SF-268 [6]): 15%; growth at 10 µM (HCT-15): 12%; growth at 0.1 µM (LOX IMVI): 85%; growth at 1 µM (NCI/ADR-RES [7]): 11%; growth at 10 µM (HCT-116): -17%; growth at 0.1 µM (SK-OV-3): 102%; growth at 0.1 µM (SF-268 [8]): 85%; GI50 (HOP-92): 1.46 µM; TGI (HOP-92): 7.56 µM; CC50 (HOP-92): > 100 µM; growth at 0.1 µM (OVCAR-4): 105%; growth at 0.1 µM (MDA-MB-468 [9]): 68%; GI50 (NCI/ADR-RES [10]): 2.87 µM; TGI (NCI/ADR-RES [10]): > 100 µM; CC50 (NCI/ADR-RES [10]): > 100 µM; growth at 10 µM (Malme-3M): 103% |
| Cc1cc(O)cc(-c2nn(CC#N)cc2-c2ccnc(-c3ccc(Oc4ccccc4)cc3)c2)c1 | 77 | 72.2 | 86 | -89 | 4.67 | 18.1 | 44.4 | 93 | -7 | 85 | 78 | 92 | -61 | 96 | 91 | 1.79 | 8.28 | 3.85 | -100 | -91 | growth at 10 µM (MOLT-4 [5]): 30%; growth at 0.1 µM (SF-539): 92%; growth at 1 µM (SF-268 [6]): 22%; growth at 10 µM (HCT-15): -73%; growth at 0.1 µM (LOX IMVI): 103%; growth at 1 µM (NCI/ADR-RES [7]): -50%; growth at 10 µM (HCT-116): -97%; growth at 0.1 µM (SK-OV-3): 101%; growth at 0.1 µM (SF-268 [8]): 91%; GI50 (HOP-92): 1.59 µM; TGI (HOP-92): 5.24 µM; CC50 (HOP-92): 39.5 µM; growth at 0.1 µM (OVCAR-4): 106%; growth at 0.1 µM (MDA-MB-468 [9]): 88%; GI50 (NCI/ADR-RES [10]): 2.06 µM; TGI (NCI/ADR-RES [10]): 4.56 µM; CC50 (NCI/ADR-RES [10]): 15.8 µM; growth at 10 µM (Malme-3M): 115% |
